According to ChEMBL document CHEMBL1154098, “Synthesis, characterization and in vitro antimicrobial activity of novel 2-thioxo-4-thiazolidinones and 4,4'-bis(2-thioxo-4-thiazolidinone-3-yl)diphenylsulfones” (2009):

Experiments:
Aspergillus ochraceus [1] = experiment: Antifungal activity against Aspergillus ochraceus Wilhelm AUCC 230 at 1 mg/mL after 48 hrs by agar diffusion assay; format: functional; conditions: Wilhelm AUCC 230, 48 h, read-out: DIZ
Method in brief: (§1)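 Fungi were grown on Czapek's–Dox agar and assayed by agar diffusion. Test solution was 1 mg mL-1 in DMF, with DMF as negative control. After 48 h incubation, the inhibition zone diameter was measured in mm.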

Serratia marcescens [2] = experiment: Antibacterial activity against Serratia marcescens IMRU 70 at 1 mg/mL […] by agar diffusion assay; format: functional; conditions: read-out: DIZ
Bacillus cereus [3] = experiment: Antibacterial activity against Bacillus cereus ATCC 14579 at 1 mg/mL […] by agar diffusion assay; format: functional; conditions: read-out: DIZ
Proteus mirabilis [4] = experiment: Antibacterial activity against Proteus mirabilis NCT 289 at 1 mg/mL […] by agar diffusion assay; format: functional; conditions: read-out: DIZ
Staphylococcus aureus [5] = experiment: Antibacterial activity against Staphylococcus aureus NCTC 7447 at 1 mg/mL […] by agar diffusion assay; format: functional; conditions: read-out: DIZ
Bacillus cereus [6] = experiment: Antibacterial activity against Bacillus cereus ATCC 14579 after 24 hrs by agar diffusion assay; format: functional; conditions: ATCC 14579, 24 h
Penicillium chrysogenum [7] = experiment: Antifungal activity against Penicillium chrysogenum Thom AUCC 530 at 1 mg/mL after 48 hrs by agar diffusion assay; format: functional; conditions: Thom AUCC 530, 48 h, read-out: DIZ; method in brief: as §1
Bacillus cereus [8] = experiment: Antibacterial activity against Bacillus cereus ATCC 14579 at 25 ug/mL […] by agar diffusion assay; format: functional; conditions: read-out: DIZ
Proteus mirabilis [9] = experiment: Antibacterial activity against Proteus mirabilis NCT 289 at 25 ug/mL […] by agar diffusion assay; format: functional; conditions: read-out: DIZ
Staphylococcus aureus [10] = experiment: Antibacterial activity against Staphylococcus aureus NCTC 7447 at 25 ug/mL […] by agar diffusion assay; format: functional; conditions: read-out: DIZ
Aspergillus ochraceus [11] = experiment: Antifungal activity against Aspergillus ochraceus Wilhelm AUCC 230 at 25 ug/mL after 24 hrs by agar diffusion assay; format: functional; conditions: Wilhelm AUCC 230, 24 h, read-out: DIZ
Serratia marcescens [12] = experiment: Antibacterial activity against Serratia marcescens IMRU 70 at 25 ug/mL […] by agar diffusion assay; format: functional; conditions: read-out: DIZ
Penicillium chrysogenum [13] = experiment: Antifungal activity against Penicillium chrysogenum Thom AUCC 530 at 25 ug/mL after 24 hrs by agar diffusion assay; format: functional; conditions: Thom AUCC 530, 24 h, read-out: DIZ
Penicillium chrysogenum [14] = experiment: Antifungal activity against Penicillium chrysogenum Thom AUCC 530 at 30 ug/mL after 48 hrs by agar diffusion assay; format: functional, organism-based
Method in brief: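 Agar-diffusion assay on Czapek's–Dox agar inoculated with the fungal culture. Test solutions were 1 mg mL-1 in DMF, with DMF as the negative control and Mycostatine (30 µg mL-1) as the reference drug. Plates were incubated for 48 h, and the inhibition zone diameter was measured in mm.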

Aspergillus ochraceus [15] = experiment: Antifungal activity against Aspergillus ochraceus Wilhelm AUCC 230 at 30 ug/mL after 48 hrs by agar diffusion assay; format: functional, organism-based
Penicillium chrysogenum [16] = experiment: Antifungal activity against Penicillium chrysogenum Thom AUCC 530 after 48 hrs by agar diffusion assay; format: functional; conditions: Thom AUCC 530, 48 h

Row | Compound | zone of inhibition at 1000 µg/mL (Aspergillus ochraceus [1]) [mm] | zone of inhibition at 1000 µg/mL (Serratia marcescens [2]) [mm] | zone of inhibition at 1000 µg/mL (Bacillus cereus [3]) [mm] | zone of inhibition at 1000 µg/mL (Proteus mirabilis [4]) [mm] | zone of inhibition at 1000 µg/mL (Staphylococcus aureus [5]) [mm] | MIC (Bacillus cereus [6]) [µg/mL] | zone of inhibition at 1000 µg/mL (Penicillium chrysogenum [7]) [mm] | zone of inhibition at 25 µg/mL (Bacillus cereus [8]) [mm] | zone of inhibition at 25 µg/mL (Proteus mirabilis [9]) [mm] | zone of inhibition at 25 µg/mL (Staphylococcus aureus [10]) [mm] | zone of inhibition at 25 µg/mL (Aspergillus ochraceus [11]) [mm] | zone of inhibition at 25 µg/mL (Serratia marcescens [12]) [mm] | zone of inhibition at 25 µg/mL (Penicillium chrysogenum [13]) [mm] | inhibition zone (IZ) (Penicillium chrysogenum [14]) [mm] | inhibition zone (IZ) (Aspergillus ochraceus [15]) [mm] | MIC (Penicillium chrysogenum [16]) [µg/mL]
1 | N#CC(C#N)=C1SC(=S)N(c2ccc(S(N)(=O)=O)cc2)C1=O | 14 | 24 | 32 | 18 | 15 | < 50 | 14 | – | – | – | – | – | – | – | – | –
2 | CC1(C)S[C@@H]2[C@H](NC(=O)[C@H](N)c3ccccc3)C(=O)N2[C@H]1C(=O)O [AMPICILLIN] | – | – | – | – | – | – | – | 43 | 40 | 40 | 10 | 40 | 16 | – | – | –
3 | CN(C)/C=N/S(=O)(=O)c1ccc(N2C(=O)/C(=C\N(C)C)SC2=S)cc1 | 16 | 12 | 15 | 20 | 16 | – | 16 | – | – | – | – | – | – | – | – | –
4 | NYSTATIN | – | – | – | – | – | – | – | – | – | – | – | – | – | 43 | 40 | –
5 | O=C1CSC(=S)N1c1ccc(S(=O)(=O)Nc2ncccn2)cc1 | 15 | 22 | 16 | 19 | 18 | – | 35 | – | – | – | – | – | – | – | – | < 50
6 | O=C1CSC(=S)N1c1ccc(S(=O)(=O)c2ccc(N3C(=O)CSC3=S)cc2)cc1 | 26 | 10 | 13 | 24 | 15 | – | 12 | – | – | – | – | – | – | – | – | –
7 | COc1ccc(/C=C2\SC(=S)N(c3ccc(S(=O)(=O)c4ccc(N5C(=O)/C(=C/c6ccc(OC)cc6)SC5=S)cc4)cc3)C2=O)cc1 | 11 | 13 | 16 | 25 | 17 | – | 11 | – | – | – | – | – | – | – | – | –
8 | NS(=O)(=O)c1ccc(N2C(=O)/C(=C\c3ccc(/C=C4/SC(=S)N(c5ccc(S(N)(=O)=O)cc5)C4=O)cc3)SC2=S)cc1 | 16 | 19 | 33 | 22 | 13 | < 50 | 15 | – | – | – | – | – | – | – | – | –
9 | CCO/C=C1/SC(=S)N(c2ccc(S(N)(=O)=O)cc2)C1=O | 12 | 23 | 12 | 23 | 25 | – | 18 | – | – | – | – | – | – | – | – | –
10 | NS(=O)(=O)c1ccc(N2C(=O)CSC2=S)cc1 | 18 | 20 | 13 | 24 | 28 | – | 16 | – | – | – | – | – | – | – | – | –
11 | COc1ccc(/C=C2/SC(=S)N(c3ccc(S(N)(=O)=O)cc3)C2=O)cc1 | 19 | 15 | 10 | 19 | 27 | – | 17 | – | – | – | – | – | – | – | – | –
12 | Cc1ccc(/C=C2/SC(=S)N(c3ccc(S(N)(=O)=O)cc3)C2=O)cc1 | 14 | 18 | 34 | 17 | 14 | < 50 | 10 | – | – | – | – | – | – | – | – | –
